INS promoter inh: TRM-6 insulin promoter activity inhibition | TRM-6 cells (human fetal islet line), insulin promoter-eGFP reporter, imaging; reporter expression induced with tamoxifen | inhibition, % at 2 µM | 130,000 tested, 0.9% active;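 active = inhibition above the mean plus 3 SD, with well images judged a real hit on visual review, cut at about 60% in these data, passing the limit was not always enough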
Yeast life ext: yeast lifespan extension. S. cerevisiae growth with nicotinamide, OD615; deaD strain in restrictive glucose medium. 130,000 tested, 0.68% active. inhibition of the nicotinamide effect, % at 10 µM;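 active = inhibition above a set limit, placed 3 SD over the median of all compounds, cut at about 26% in these data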
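assay system = DeaD-strain S. cerevisiae | buffer or medium = restrictive glucose medium | reagent = 1.5 mM nicotinamide | compound = 10 µM single point, 0.25% DMSO | incubation = 48 h compound exposure at 30 °C, humidified | signal = OD615 measurement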
MDM2 E3 inh: blocks human Mdm2 ubiquitin ligase activity | Q00987 | cell-based MDM2 ubiquitination luciferase reporter, 2 h; 0 = plate control, 100 = twice control, blank-subtracted | signal enhancement, % at 5 µM | 210,000 tested, 0.11% active;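 active = signal enhancement of 30% or more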;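 also: luminescence tracks abundance of the self-degrading MDM2-luciferase fusion protein; higher signal means inhibition of MDM2 E3 ligase activity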
Target sequence (Q00987 whole entry, looked up, the tested form may be a part): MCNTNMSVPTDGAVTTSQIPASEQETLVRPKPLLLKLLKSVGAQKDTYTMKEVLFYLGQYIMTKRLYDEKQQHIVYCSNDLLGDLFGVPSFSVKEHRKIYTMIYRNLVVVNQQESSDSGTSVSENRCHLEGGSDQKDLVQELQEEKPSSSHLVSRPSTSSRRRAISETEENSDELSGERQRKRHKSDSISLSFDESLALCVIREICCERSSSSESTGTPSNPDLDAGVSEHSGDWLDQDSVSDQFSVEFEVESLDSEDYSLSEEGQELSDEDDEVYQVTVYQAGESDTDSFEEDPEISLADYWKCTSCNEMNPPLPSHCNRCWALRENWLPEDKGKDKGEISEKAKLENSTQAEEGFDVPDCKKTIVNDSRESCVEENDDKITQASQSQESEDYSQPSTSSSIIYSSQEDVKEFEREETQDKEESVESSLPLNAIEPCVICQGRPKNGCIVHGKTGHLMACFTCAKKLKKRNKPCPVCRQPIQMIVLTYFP
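Timing – 2 h compound exposure at 37 °C · Assay system – mammalian cells stably expressing self-ubiquitinating, self-degrading MDM2 E3–luciferase fusion · Amount – 2000 cells seeded into each well · Measure – % luminescence enhancement versus blank-corrected plate control mean · Measured by – SteadyLite luminescence, 15 min reagent step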
Yeast growth inh: chemicals that inhibit yeast BB579 growth in restrictive medium (lifespan-shortening candidates) | AID 804 | 140,000 tested, 0.51% active | S. cerevisiae BB579 growth, OD615, 48 h | inhibition, % at 10 µM;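 active = inhibition above a set limit, 3 SD over the mean compound inhibition, cut at about 44% in these data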
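test system = yeast BB579 (DeaD) | buffer or medium = restrictive CSMM-D medium | doses = single compound dose of 10 µM, 0.25% DMSO final | times = 4 h preincubation and 48 h exposure at 30 °C | technique = culture absorbance at 615 nm | benchmarks = amphotericin B 10 µg/mL, positive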
RAM inhibit: inhibitors of the yeast RAM network; S. cerevisiae dse1pr::URA3 reporter, 5-FOA growth OD615, 2 d; analog-sensitive cbk1-as2 kinase mutant strain; inhibition, % at 50 µM; 190,000 tested, 1.8% active; AID 868;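 active = inhibition above a set limit, 3 SD over mean compound inhibition, cut at about 8.4% in these data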;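 also: inhibition rescues growth on 5-FOA so higher OD means more RAM inhibition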
Measles CPE: protection of cells from measles virus. AID 841. protection (pct of control), % at 4 µM. Measles virus-infected cells, CPE protection, absorbance. 140,000 tested, 1.5% active; in the data active = protection mostly above about 24%, no sharp cut-off; inactive = mostly below about 26%
Numbers stand for hits; 0 = inactive; - = no result shown. The list is not random: actives were taken first. Their share in the collection is about 4%.

SMILES | INS promoter inh | Yeast life ext | MDM2 E3 inh | Yeast growth inh | RAM inhibit | Measles CPE
Cc1ccc(C(=O)N2C(CC(=O)Nc3ccc(Cl)cc3)C(=O)NC3CCCCC32)cc1 (stereo not given) | - | - | 0 | - | 0 | -
CCC(=O)N1CCc2cc(S(=O)(=O)N3CCc4ccccc4C3)ccc21 | 0 | 0 | 0 | 0 | 0 | 27.9
O=[N+]([O-])c1cccc(N/N=C/c2cc([N+](=O)[O-])ccc2O)c1 | - | - | 0 | - | 0 | -
CS(=O)(=O)N(CC(=O)N1CCCC1)Cc1ccc(Cl)cc1 | 0 | 0 | 0 | 0 | 0 | 0
CCOC(=O)N1CCN(CC(=O)Nc2ccc(C)c(Br)c2)CC1 | 0 | 0 | 0 | 0 | 0 | 0
CC(=O)c1ccc(NC(=O)c2ccc(CSc3ccccc3)o2)cc1 | - | 0 | 0 | 0 | 8.6 | 0
CCOc1cc(S(=O)(=O)NCCc2cccc(C)c2)c(OCC)cc1-n1cnnn1 | 0 | 0 | 0 | 0 | 8.8 | 0
COc1ccccc1N1C(=O)C2C(c3ccc(F)cc3)NN(C(=O)c3ccc(C)cc3)C2C1=O (stereo not given) | - | - | 0 | - | 0 | -
Oc1ccc(CN2CCCCC2)c2cccnc12 | 0 | - | 0 | 45 | 0 | 0
c1ccn2cc(-c3ccc4c(c3)OCCO4)nc2c1 | 71 | - | 0 | - | 0 | -
CCOC(=O)CN1CC23C=CC(O2)C(C(=O)Nc2ccc(C(C)=O)cc2)C3C1=O (stereo not given) | - | 0 | 0 | 0 | 0 | 0
O=C1c2ccccc2NC(c2ccc(-c3ccc(Br)cc3)o2)N1O (stereo not given) | 0 | 0 | 0 | 93.6 | 0 | -
C#CCn1c(-c2cccs2)nc2ccccc21 | 93 | - | 0 | - | 0 | -
O=C(CSc1nnc(-c2ccco2)n1Cc1ccco1)Nc1ccccc1 | 0 | 0 | 0 | 0 | 11 | 0
CCC(=Nc1ccc(N)cc1)C1=C(O)C(C(=O)OC)C(C)(C)CC1=O (stereo not given) | - | 30 | 0 | 0 | 0 | 0
COC(=O)c1ccccc1NC(=O)c1ccc(Cn2cc(Cl)cn2)o1 | 0 | 0 | - | 0 | 0 | 0
CCc1ccc(CN2CCCC(CCC(=O)N3CCN(c4ccccn4)CC3)C2)o1 (stereo not given) | - | - | 0 | - | - | -
Cc1nc(-c2cccnc2)sc1C(=O)Nc1ccc(Cl)cc1 | 0 | 0 | 0 | 0 | 0 | 33
c1ccc(-n2cnc3cc(NCc4cccs4)ccc32)cc1 | 0 | 0 | 0 | 0 | 0 | 0
Cn1c(Sc2ccccc2Cl)c(C=O)c2ccccc21 | 0 | 0 | 0 | 0 | 0 | 0
COc1ccccc1N(CC(O)COc1ccccc1)S(=O)(=O)c1ccccc1 (stereo not given) | 0 | 0 | 0 | 0 | 0 | 0
COc1ccc(NC(=O)/C=C/c2c(Cl)nc3ccccn23)cc1 | - | - | 0 | - | 0 | -
O=C(CCCSc1nnnn1-c1ccccc1)c1ccc(F)cc1 | - | 0 | 0 | 0 | 0 | 0
CCOC(=O)COc1ccc2ccccc2c1/C=C/[N+](=O)[O-] | 0 | 39 | 0 | 0 | 0 | 0
CC(C(=O)Nc1cc([N+](=O)[O-])ccc1Cl)N1CCN(c2ccc(O)cc2)CC1 (stereo not given) | 72 | 0 | 0 | 0 | 0 | 0
SMILES | INS promoter inh | Yeast life ext | MDM2 E3 inh | Yeast growth inh | RAM inhibit | Measles CPE
Cc1cc(NC(=O)c2ccc(Cl)cc2)no1 | 0 | 0 | 0 | 0 | 0 | 0
O=c1cc(NC2CCCCC2)c2ccccc2o1 | 0 | 0 | 0 | 0 | 0 | 19.7
CCC1(C)CC(C(CC(=O)O)c2ccc(C)cc2)CCO1 (stereo not given) | 0 | 0 | 0 | 0 | 0 | 0
CCN(CC)S(=O)(=O)c1cccc(S(=O)(=O)N2CCCCC2)c1 | - | 0 | 0 | 0 | 0 | 0
CCCCN1CCc2c1nc1ccc(Br)cc1c2N | 87 | 0 | 0 | 0 | 0 | 0
Cc1ccc(OC(=S)Nc2ccc(F)cc2)cc1 | 0 | - | 0 | 0 | 0 | 0
O=C(Nc1ccc(-c2csnn2)cc1)C1CC1 | - | - | 83 | - | - | -
CC(=O)N1CCc2cc(C(=O)CN3CCC(C)CC3)ccc21 | - | 0 | 0 | 0 | 0 | 35.4
CC(=O)Nc1ccc(NC(=O)C(C)Oc2ccc(Cl)cc2Cl)cc1 (stereo not given) | 0 | - | 0 | - | 0 | -
Cc1ccc(O)c(-c2cc(C(=O)NCc3ccc4c(c3)OCO4)[nH]n2)c1 | 0 | 0 | 0 | 0 | 0 | 29
Oc1ccc(COCc2ccccc2)c2cccnc12 | - | 0 | 0 | 99 | 0 | 0
Cc1cccc(NC(=O)CSc2nc3[nH]ncc3c(=O)[nH]2)c1C | 0 | 0 | 0 | 0 | 11.0 | 0
COc1ccc(CCNC(=O)CC(c2ccccc2)c2cccc(C)c2O)cc1OC (stereo not given) | - | - | - | - | 0 | -
Nc1c2c(nc3sc4c(c13)CCCCC4)CCCCC2 | 0 | 0 | 0 | 0 | 0 | 48.5
Cc1nn(CC(=O)OCC(=O)Nc2ccccc2[N+](=O)[O-])c(C)c1[N+](=O)[O-] | 0 | 0 | 0 | 0 | 0 | 0
N/C(Cc1ccc([N+](=O)[O-])cc1)=N\OC(=O)c1ccccc1F | - | - | 0 | - | 0 | -
Cc1nc2ccccc2n1-c1ccccc1 | - | 54.0 | 0 | 0 | 0 | 0
Cc1ccc(CN2CCN(CCCn3cccn3)CC2CCO)cc1 (stereo not given) | - | - | 0 | - | 0 | -
Cc1cccc(Nc2nnc(SCC(=O)NCc3cccs3)s2)c1 | 0 | - | 0 | - | 8.5 | -
Clc1ccc(Cn2c(-c3cccnc3Cl)nc3ccccc32)cc1 | - | 0 | 0 | 0 | 0 | 33
CCOC(=O)Cc1c(C)nc2c(-c3cccc(Br)c3)cnn2c1C | - | 0 | 0 | 0 | 0 | 0
Cc1cc(/C=C(/C#N)c2cccc(F)c2)c(C)n1-c1cccnc1 | - | 0 | 0 | 0 | 0 | 0
O=C(O)c1cc2c(ccc3ccccc32)oc1=O | 0 | 0 | 0 | 67 | 0 | 0
O=C(c1ccc(C(F)(F)F)cc1)N1CCC(=O)N(C(COCc2ccc(Cl)cc2)Cc2ccccc2)CC1 (stereo not given) | 0 | 0 | - | 0 | 9.8 | 0
CS(=O)(=O)N1CC(C(=O)O)Oc2ccc(CC(=O)O)cc21 (stereo not given) | - | - | 0 | - | 0 | -
COc1ccc(NC(=S)N(Cc2cccnc2)Cc2cc3cc(OC)c(OC)cc3[nH]c2=O)cc1 | - | - | 0 | - | 8.6 | -
O=C(C1=C[C@@H](c2ccc(C(F)(F)F)cc2)C[C@@H](OCc2ccc(CO)cc2)O1)N1CCN(Cc2ccccc2)CC1 | - | - | - | - | 0 | -

Screening results deposited in PubChem by several laboratories.
